Assay results published in ChEMBL document CHEMBL1255446, “Combinations of mutations in the connection domain of human immunodeficiency virus type 1 reverse transcriptase: assessing the impact on nucleoside and nonnucleoside reverse transcriptase inhibitor resistance” (2010).

How the values were obtained:
Type in all cases: functional
[1] = system: Human immunodeficiency virus 1; test: Antiviral activity against HIV1 with RT connection domain G190A mutant transfected in HEK293 cells assessed as inhibition of viral replication relative to HIV1 NL4-3
Procedure, shortened: (§1)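 Single-replication-cycle (PhenoSense) assay. Site-directed mutant RT pseudoviruses were made by cotransfecting 293 cells with RTV plasmid plus an amphotropic MLV Env plasmid, harvested at 48 h, and used to infect fresh 293 cells. Serial drug dilutions were added before infection. Luciferase was read ~72 h post-infection, % inhibition was computed, and EC50 was taken from the curves. Values are fold change versus NL4-3 reference run in the same experiment.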

[2] = system: Human immunodeficiency virus 1; test: Antiviral activity against HIV1 with RT connection domain Y181C/T369I/N348I mutant transfected in HEK293 cells assessed as inhibition of viral replication relative to HIV1 NL4-3; procedure, shortened: as §1
[3] = system: Human immunodeficiency virus 1; test: Antiviral activity against HIV1 with RT connection domain Y181C/T369I mutant transfected in HEK293 cells assessed as inhibition of viral replication relative to HIV1 NL4-3; procedure, shortened: as §1
[4] = system: Human immunodeficiency virus 1; test: Antiviral activity against HIV1 with RT connection domain G190A/T369I mutant transfected in HEK293 cells assessed as inhibition of viral replication relative to HIV1 NL4-3; procedure, shortened: as §1
[5] = system: Human immunodeficiency virus 1; test: Antiviral activity against HIV1 with RT connection domain T369I mutant transfected in HEK293 cells assessed as inhibition of viral replication relative to HIV1 NL4-3; procedure, shortened: as §1
[6] = system: Human immunodeficiency virus 1; test: Antiviral activity against HIV1 with RT connection domain L100I mutant transfected in HEK293 cells assessed as inhibition of viral replication relative to HIV1 NL4-3; procedure, shortened: as §1
[7] = system: Human immunodeficiency virus 1; test: Antiviral activity against HIV1 with RT connection domain K103N/N348I mutant transfected in HEK293 cells assessed as inhibition of viral replication relative to HIV1 NL4-3; procedure, shortened: as §1
[8] = system: Human immunodeficiency virus 1; test: Antiviral activity against HIV1 with RT connection domain T369V mutant transfected in HEK293 cells assessed as inhibition of viral replication relative to HIV1 NL4-3; procedure, shortened: as §1
[9] = system: Human immunodeficiency virus 1; test: Antiviral activity against HIV1 with RT connection domain L100I/N348I mutant transfected in HEK293 cells assessed as inhibition of viral replication relative to HIV1 NL4-3; procedure, shortened: as §1
[10] = system: Human immunodeficiency virus 1; test: Antiviral activity against HIV1 with RT connection domain Y181C/N348I mutant transfected in HEK293 cells assessed as inhibition of viral replication relative to HIV1 NL4-3; procedure, shortened: as §1
[11] = system: Human immunodeficiency virus 1; test: Antiviral activity against HIV1 with RT connection domain G190S/T369I mutant transfected in HEK293 cells assessed as inhibition of viral replication relative to HIV1 NL4-3; procedure, shortened: as §1
[12] = system: Human immunodeficiency virus 1; test: Antiviral activity against HIV1 with RT connection domain G190A/T369I/N348I mutant transfected in HEK293 cells assessed as inhibition of viral replication relative to HIV1 NL4-3; procedure, shortened: as §1
[13] = system: Human immunodeficiency virus 1; test: Antiviral activity against HIV1 with RT connection domain T369I/N348I mutant transfected in HEK293 cells assessed as inhibition of viral replication relative to HIV1 NL4-3; procedure, shortened: as §1
[14] = system: Human immunodeficiency virus 1; test: Antiviral activity against HIV1 with RT connection domain L100I/T369I/N348I mutant transfected in HEK293 cells assessed as inhibition of viral replication relative to HIV1 NL4-3; procedure, shortened: as §1
[15] = system: Human immunodeficiency virus 1; test: Antiviral activity against HIV1 with RT connection domain G190S/N348I mutant transfected in HEK293 cells assessed as inhibition of viral replication relative to HIV1 NL4-3; procedure, shortened: as §1
[16] = system: Human immunodeficiency virus 1; test: Antiviral activity against HIV1 with RT connection domain Y181C mutant transfected in HEK293 cells assessed as inhibition of viral replication relative to HIV1 NL4-3; procedure, shortened: as §1
[17] = system: Human immunodeficiency virus 1; test: Antiviral activity against HIV1 with RT connection domain K103N/T369I mutant transfected in HEK293 cells assessed as inhibition of viral replication relative to HIV1 NL4-3; procedure, shortened: as §1
[18] = system: Human immunodeficiency virus 1; test: Antiviral activity against HIV1 with RT connection domain G190S mutant transfected in HEK293 cells assessed as inhibition of viral replication relative to HIV1 NL4-3; procedure, shortened: as §1
[19] = system: Human immunodeficiency virus 1; test: Antiviral activity against HIV1 with RT connection domain K103N/T369I/N348I mutant transfected in HEK293 cells assessed as inhibition of viral replication relative to HIV1 NL4-3; procedure, shortened: as §1
[20] = system: Human immunodeficiency virus 1; test: Antiviral activity against HIV1 with RT connection domain N348I mutant transfected in HEK293 cells assessed as inhibition of viral replication relative to HIV1 NL4-3; procedure, shortened: as §1
[21] = system: Human immunodeficiency virus 1; test: Antiviral activity against HIV1 with RT connection domain L100I/T369I mutant transfected in HEK293 cells assessed as inhibition of viral replication relative to HIV1 NL4-3; procedure, shortened: as §1
[22] = system: Human immunodeficiency virus 1; test: Antiviral activity against HIV1 with RT connection domain G190A/N348Ib mutant transfected in HEK293 cells assessed as inhibition of viral replication relative to HIV1 NL4-3; procedure, shortened: as §1
[23] = system: Human immunodeficiency virus 1; test: Antiviral activity against HIV1 with RT connection domain G190S/T369I/N348I mutant transfected in HEK293 cells assessed as inhibition of viral replication relative to HIV1 NL4-3; procedure, shortened: as §1
[24] = system: Human immunodeficiency virus 1; test: Antiviral activity against HIV1 with RT connection domain K103N mutant transfected in HEK293 cells assessed as inhibition of viral replication relative to HIV1 NL4-3; procedure, shortened: as §1

Row | SMILES | fold change (FC) [1] | fold change (FC) [2] | fold change (FC) [3] | fold change (FC) [4] | fold change (FC) [5] | fold change (FC) [6] | fold change (FC) [7] | fold change (FC) [8] | fold change (FC) [9] | fold change (FC) [10] | fold change (FC) [11] | fold change (FC) [12] | fold change (FC) [13] | fold change (FC) [14] | fold change (FC) [15] | fold change (FC) [16] | fold change (FC) [17] | fold change (FC) [18] | fold change (FC) [19] | fold change (FC) [20] | also measured
1 | CC(C)Nc1cccnc1N1CCN(C(=O)c2cc3cc(NS(C)(=O)=O)ccc3[nH]2)CC1 [DELAVIRDINE] | 0.3 | >250 | >250 | 1.2 | 5.2 | 34 | >250 | 5.5 | 90.7 | >250 | 0.6 | 5.9 | 29.8 | >250 | 0.9 | 44.7 | >250 | 0.3 | >250 | 3.4 | fold change (FC) [21]: 49.7; fold change (FC) [22]: 1.1; fold change (FC) [23]: 6.9; fold change (FC) [24]: 75.7
2 | Cc1cn([C@H]2C[C@H](N=[N+]=[N-])[C@@H](CO)O2)c(=O)[nH]c1=O [ZIDOVUDINE] | 1.1 | 2.2 | 0.9 | 1.7 | 2.7 | 0.1 | 2.6 | 2.1 | 0.3 | 0.7 | 0.7 | 4.2 | 5.4 | 0.5 | 1.7 | 0.3 | 2.3 | 0.8 | 7.9 | 2.4 | fold change (FC) [21]: 0.2; fold change (FC) [22]: 2; fold change (FC) [23]: 5.8; fold change (FC) [24]: 1.1
3 | O=C1Nc2ccc(Cl)cc2[C@@](C#CC2CC2)(C(F)(F)F)O1 [EFAVIRENZ] | 5.2 | 17 | 4 | 33.7 | 2.4 | 9 | 115 | 3.1 | 16 | 3.2 | >700 | >700 | 8.1 | 137.7 | >700 | 1.7 | 164.1 | 63 | >700 | 1.9 | fold change (FC) [21]: 13.6; fold change (FC) [22]: 26; fold change (FC) [23]: >700; fold change (FC) [24]: 21.3
4 | Cc1ccnc2c1NC(=O)c1cccnc1N2C1CC1 [NEVIRAPINE] | 127.7 | >400 | >400 | >400 | 8.4 | 2.1 | >400 | 9.2 | 5.3 | >400 | >400 | >400 | 58.6 | 56.3 | >400 | 317 | >400 | 145 | >400 | 4.1 | fold change (FC) [21]: 4.8; fold change (FC) [22]: >400; fold change (FC) [23]: >400; fold change (FC) [24]: 81
